Here are results for 22 molecules from ChEMBL document CHEMBL1121868, “Synthesis and biological effects of acyclic pyrimidine nucleoside analogues” (J Med Chem, 1981).

Some results are limits rather than exact numbers.

Assay type in all cases: functional, organism-based
The subject of assay [1] is Escherichia coli. Put plainly: In vitro inhibition of Escherichia coli K-12 growth.
The subject of assay [2] is Escherichia coli. Put plainly: In vitro concentration required for growth inhibition of Escherichia coli K-12 strain resistant to 10e-3 M 5-flourouracil. An outline of the steps:
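In vitro growth assay on an E. coli K-12 strain resistant to 10^-3 M 5-fluorouracil. IC50 is the concentration giving 50% inhibition of E. coli K-12 growth. The growth procedure follows earlier published methods.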

The subject of assay [3] is Escherichia coli. Put plainly: In vitro concentration required for growth inhibition of 5-fluorouracil resistant strain of Escherichia coli in presence of uracil metabolite at 10e-3 M concentration.
Assay [4] has as its system Escherichia coli. Put plainly: In vitro concentration required for growth inhibition of 5-fluorouracil resistant strain of Escherichia coli in presence of cytosine metabolite at 10e-3 M concentration.
In assay [5] the test system is Escherichia coli. Nature of the assay: In vitro concentration required for growth inhibition of 5-fluorouracil resistant strain of Escherichia coli in presence of 2'-deoxyuridine metabolite at 10e-3 M concentration.
For assay [6], the system named is Escherichia coli. Put plainly: In vitro concentration required for growth inhibition of 5-fluorouracil resistant strain of Escherichia coli in presence of thymine metabolite at 10e-3 M concentration.
Assay [7] deals with Escherichia coli. Nature of the assay: In vitro concentration required for growth inhibition of 5-fluorouracil resistant strain of Escherichia coli in presence of thymidine metabolite at 10e-3 M concentration.
Assay [8] relates to Escherichia coli. Put plainly: In vitro concentration required for growth inhibition of 5-fluorouracil resistant strain of Escherichia coli in presence of cytidine metabolite at 10e-3 M concentration.
The test system of assay [9] is Escherichia coli. Nature of the assay: In vitro concentration required for growth inhibition of 5-fluorouracil resistant strain of Escherichia coli in presence of uridine metabolite at 10e-3 M concentration.
Assay [10] concerns Escherichia coli. Nature of the assay: In vitro concentration required for growth inhibition of 5-fluorouracil resistant strain of Escherichia coli in presence of 2'-deoxycytidine metabolite at 10e-3 M concentration.

In the assay with Escherichia coli [1], `Nc1ccn(COCCO)c(=O)n1` registered an IC50 of 87 µM.
Same read-out and setting: in the case of `CC(C)n1ccc(N)nc1=O` it was above 1000 µM; in that of `Cn1ccc(=O)n(C)c1=O`, 15 µM.
In the assay on Escherichia coli [1], `CCCCCCC(C(C)=O)n1ccc(N)nc1=O` (configuration not stated) showed a concentration for half-maximal inhibition (IC50) of 30 µM.
Same read-out and setting: in the case of `CC(=O)Nc1ccn(COCCOC(=O)Oc2ccccc2)c(=O)n1` it was above 1000 µM; in that of `Cc1cn(COCCO)c(=O)[nH]c1=O`, above 1000 µM.
In the assay on Escherichia coli [1], `CC(=O)C(C)n1ccc(N)nc1=O` (configuration not stated) returned a half-inhibitory concentration (IC50) of 560 µM.
Still for that read-out and setting: in the case of `CC(=O)Nc1ccn(COCCN=[N+]=[N-])c(=O)n1` it was above 1000 µM; in that of `O=C(OCCOCn1ccc(=O)[nH]c1=O)c1ccccc1`, 100 µM; in that of `COc1ccn(C)c(=O)n1`, 61 µM.
For the molecule `Nc1ccn(COCCOC(=O)c2ccccc2)c(=O)n1`, the IC50 with Escherichia coli [1] amounted to 900 µM.
For the molecule `O=C(OCCOCn1cc(F)c(=O)[nH]c1=O)c1ccccc1`, the 50% inhibitory concentration (IC50) with Escherichia coli [2] was 180 µM; in the assay on Escherichia coli [1], 9 µM.
In the assay with Escherichia coli [1], `Cc1cn(COCCN)c(=O)[nH]c1=O` yielded an IC50 of 310 µM.
Still for that read-out and setting: the same measure for `[N-]=[N+]=NCCOCn1ccc(N)nc1=O`: 440 µM.
As for `O=c1ccn(COCCO)c(=O)[nH]1`, the IC50 in the assay with Escherichia coli [1] was 320 µM.
As for `O=c1[nH]c(=O)n(COCCO)cc1F`, the half-maximal inhibitory concentration (IC50) was found to be 8.4 µM in the assay on Escherichia coli [3]; 7.4 µM in the assay on Escherichia coli [4]; 370 µM with Escherichia coli [5]; 730 µM in the assay with Escherichia coli [6]; 4.2 µM with Escherichia coli [2]; 1.2 µM with Escherichia coli [1]. For the same molecule, the concentration for half-maximal inhibition (IC50) in the assay on Escherichia coli [7] turned out to be 1000 µM; in the assay with Escherichia coli [8], 9.1 µM; in the assay on Escherichia coli [9], 240 µM; in the assay with Escherichia coli [10], 9.5 µM.
`CC(=O)Nc1ccn(COCCO)c(=O)n1` gave an IC50 in the assay with Escherichia coli [1] above 1000 µM.
Still for that read-out and setting: the same measure for `NC(=O)OCCOCn1ccc(N)nc1=O`: 910 µM.
The same measure, in the same setting: in the case of `Cc1cn(COCCOC(=O)c2ccccc2)c(=O)[nH]c1=O` it was 860 µM.
The same measure, in the same setting: the same measure for `NCCOCn1ccc(N)nc1=O`: above 1000 µM; for `Cc1cn(COCCN=[N+]=[N-])c(=O)[nH]c1=O`: 250 µM.
The molecule `CN(C)c1ccn(C)c(=O)n1` came in with a half-maximal inhibitory concentration (IC50) in the assay with Escherichia coli [1] of 80 µM.

Broadly, the IC50 is the concentration that inhibits the measured activity by half.
